Compound activity: PubChem, several laboratories
APP transl inh: APP translation inhibition | SH-SY5Y APP 5'UTR-luciferase reporter, luminescence | inhibition, % at 2 µM | actives 0.82% (n = 190,000);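 active = inhibition above a set limit, derived from the sample mean plus 3 SD, cut at about 45% in these data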
IEC-6 cytotox: IEC-6 cytotoxicity, counter-screen for KLF5 inhibitors; luminescence viability; inhibition, % at 5 µM; actives 0.78% (n = 290,000); in the data active = inhibition above about 22%;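 also: 0% = plate median of test compound wells and 100% = cytotoxic reference compound wells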
Ba/F3 V617F tox: reduce viability of Ba/F3 cells dependent on JAK2V617F. actives 1.1% (n = 220,000). AID 1446. inhibition, % at 5.6 µM. Ba/F3 EpoR-JAK2V617F viability, ATP luminescence;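 active = inhibition above the campaign mean plus 3 SD over all tested compounds, cut at about 24% in these data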;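 also: cytokine-independent growth of Ba/F3 cells driven by EpoR plus mutant JAK2; 0% = DMSO-treated cells and 100% = JAK inhibitor I control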
MT stabilizer: microtubule stabilization, imaging screen; actives 0.83% (n = 200,000); HeLa tubulin immunostaining HCS, 24 h; share of cells brighter than vehicle mean+2SD; AID 2205; % tubulin-high responders, % at 10 µM;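 active = plate Z-score above 3 for both tubulin-high and condensed-nucleus cell shares, with cell loss under 80%, at 10 µM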;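 also: anti alpha tubulin signal scored within the nucleus-defined area of each cell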
BaF3 parental: parental Ba/F3 viability inhibition as JAK2V617F counter-screen | inhibition, % at 5.6 µM | CellTiter-Glo ATP luminescence | actives 1.1% (n = 220,000) | AID 1486;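 active = inhibition above a per-campaign cutoff, the mean inhibition of all tested compounds plus 3 SD, cut at about 27% in these data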;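 also: 0% = DMSO wells and 100% = JAK Inhibitor I control wells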
b-catenin transl: alters nuclear translocation of beta-catenin in HeLa cells; actives 0.3% (n = 190,000); immunofluorescence imaging; AID 1665; nuclear translocation activity, % at 5 µM;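 active = nuclear translocation activity above 50% at 5 µM, with a well cell count of 50 or more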;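 also: per-cell ratio of nuclear to cytoplasmic median beta-catenin stain intensity; plate controls were DMSO negative control for no effect and GSK-3 inhibitor IX positive control for full effect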
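Test system: HeLa cells, endogenous beta-catenin; Compound: single 5 µM dose plus 0.02–20 µM confirmation series; Times: compound exposure 24 h at 37°C; Signal: fluorescence imaging of beta-catenin antibody stain plus DAPI; Read-out: % activation, nuclear-to-cytoplasmic median beta-catenin signal ratio per cell.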
Active calls of the source: *. Shown are actives, neighbours in structure and some others; about 2.2% of the full set was active somewhere.

How did O=c1oc(-c2cccs2)nc2ccccc12 do in these assays?
APP transl inh: -2.0; IEC-6 cytotox: 4.4; Ba/F3 V617F tox: 0.1; MT stabilizer: 1.4; BaF3 parental: 1.8; b-catenin transl: -0.6

What do the screens show for `CCc1nnc(NC(=O)CSc2nnc(-c3ccccc3O)n2-c2ccc(C)cc2C)s1`?
APP transl inh: -8.1; IEC-6 cytotox: -0.8; Ba/F3 V617F tox: 0.1; MT stabilizer: 37.9*; BaF3 parental: 2.3; b-catenin transl: 0.4

Results for Cc1ccc(CNC(=O)Cc2ccc(Br)cc2)cc1 ?
IEC-6 cytotox: 11.6

How did Cc1nc2ncccn2c1-c1csc(Nc2ccc(N(C)C)cc2)n1 do in these assays?
APP transl inh: 93.8*; IEC-6 cytotox: 22.2*; Ba/F3 V617F tox: 79.1*; MT stabilizer: 12.7; BaF3 parental: 81.0*; b-catenin transl: 36.2

What do the screens show for `COc1cccc(CNC(=O)c2cccc(NC(=O)C3=C(C)OCCS3)c2)c1`?
IEC-6 cytotox: -1.7

What do the screens show for `CC(C)CC1Nc2ccc(C(=O)NCCCN3CCCCC3C)cc2NC1=O` (centres undefined)?
IEC-6 cytotox: 1.4

How did CN=c1scc(-c2ccccc2F)n1/N=C/c1ccc(O)c(O)c1O do in these assays?
APP transl inh: -51.5; IEC-6 cytotox: -8.7; Ba/F3 V617F tox: -2.6; MT stabilizer: 5.2; BaF3 parental: -5.9; b-catenin transl: -2.1

What do the screens show for `CCc1c(C(=O)Nc2ccc(S(=O)(=O)N3CCOCC3)cc2)csc1C`?
APP transl inh: -2.2; IEC-6 cytotox: 2.3; Ba/F3 V617F tox: -1.6; MT stabilizer: 2.4; BaF3 parental: 1.5; b-catenin transl: 0.0

How did O=C(CSc1nnnn1-c1ccc2c(c1)OCO2)NCc1ccccc1 do in these assays?
APP transl inh: -7.3; IEC-6 cytotox: 10.1; Ba/F3 V617F tox: -3.6; MT stabilizer: 42.4*; BaF3 parental: 5.9

What do the screens show for `CC(=O)c1cccc(OCc2cc(C(=O)N3CCC(N4CCCCC4)CC3)no2)c1`?
IEC-6 cytotox: -6.6

What do the screens show for `O=C(Nc1nc(-c2ccccc2)cs1)C1CCCO1` (centres undefined)?
APP transl inh: -26.1; IEC-6 cytotox: 5.0; Ba/F3 V617F tox: -3.2; MT stabilizer: 1.5; BaF3 parental: -4.4

How did CC(=O)Cc1nsc(NC(=O)c2ccc(-c3ccccc3Cl)o2)n1 do in these assays?
APP transl inh: -12.4; IEC-6 cytotox: -0.8; Ba/F3 V617F tox: -0.3; MT stabilizer: 24.4*; BaF3 parental: 4.5; b-catenin transl: 1.5

How did COc1ccc(OC)c(NS(=O)(=O)c2ccc(Br)s2)c1 do in these assays?
APP transl inh: 12.8; IEC-6 cytotox: 7.2; Ba/F3 V617F tox: 3.9; MT stabilizer: 9.6*; BaF3 parental: 8.2; b-catenin transl: -1.3

What do the screens show for `O=C(CCCN1C(=O)S/C(=C\c2ccccc2)C1=O)NNC(=O)c1ccccc1O`?
APP transl inh: 63.1*; IEC-6 cytotox: -0.4; Ba/F3 V617F tox: -3.7; MT stabilizer: 2.7; BaF3 parental: 4.0; b-catenin transl: 1.1

What do the screens show for `CCn1c2ccccc2c2cc(NC(=O)CSc3nnc(-c4cccc(F)c4)o3)ccc21`?
APP transl inh: 46.8*; IEC-6 cytotox: 10.3; Ba/F3 V617F tox: -1.5; MT stabilizer: 17.9; BaF3 parental: -1.4; b-catenin transl: 0.4

How did COc1ccc(NC(=O)C(=O)NNC(=O)c2cccs2)cc1 do in these assays?
APP transl inh: 64.2*; IEC-6 cytotox: -2.0; Ba/F3 V617F tox: 0.6; MT stabilizer: 6.4; BaF3 parental: 7.6; b-catenin transl: -1.9

How did COc1cc(C2CC(=O)N(c3ccc(C)cc3)C(=O)C2)cc(OC)c1OC do in these assays?
IEC-6 cytotox: 7.2; Ba/F3 V617F tox: 2.9; BaF3 parental: -1.2; b-catenin transl: 75.0*

How did Cc1cc(Nc2nc(Cl)c(Cl)cc2Cl)n(-c2ccccc2)n1 do in these assays?
APP transl inh: 15.7; IEC-6 cytotox: 4.9; Ba/F3 V617F tox: -6.1; MT stabilizer: 17.1*; BaF3 parental: 4.0; b-catenin transl: 3.1

How did CC1=CC(C)C2COC(c3ccc[n+](C)c3)C1C2C (centres undefined) do in these assays?
APP transl inh: -2.7; IEC-6 cytotox: -7.1; Ba/F3 V617F tox: 35.1*; MT stabilizer: 1.5; BaF3 parental: 39.8*; b-catenin transl: -1.3

What do the screens show for `CC(=O)Nc1ccc(/C(C)=N/NC(=O)c2ccc(F)cc2)cc1`?
APP transl inh: 1.5; IEC-6 cytotox: -1.1; Ba/F3 V617F tox: 0.2; MT stabilizer: 3.5; BaF3 parental: 5.6; b-catenin transl: -3.6

How did Cc1ccc(OCC(=O)N/N=C\c2c(C)n(C)c3ccccc23)c([N+](=O)[O-])c1 do in these assays?
APP transl inh: 3.4; IEC-6 cytotox: 5.0; Ba/F3 V617F tox: 1.5; MT stabilizer: 46.6*; BaF3 parental: 5.4; b-catenin transl: 2.8

What do the screens show for `Cc1c(C(=O)N(C)C2CCCCC2)sc2ncnc(N3CCN(c4ccccc4)CC3)c12`?
IEC-6 cytotox: 2.9

What do the screens show for `Cc1ccc(C[n+]2cc(-c3ccc(Cl)cc3)n3c2CCC3)cc1`?
IEC-6 cytotox: 4.3; Ba/F3 V617F tox: 76.3*; BaF3 parental: 71.9*; b-catenin transl: 0.9

How did COCCCN=C1NN=C(c2cc(C)n(Cc3ccccc3Cl)c2C)CS1 do in these assays?
APP transl inh: 76.4*; IEC-6 cytotox: 7.4; Ba/F3 V617F tox: -2.0; MT stabilizer: 14.6*; BaF3 parental: 3.9; b-catenin transl: 75.6*

What do the screens show for `COc1ccccc1Nc1nc(N)nc(CCl)n1`?
IEC-6 cytotox: 0.2; Ba/F3 V617F tox: -1.5; BaF3 parental: 2.4; b-catenin transl: -1.2

What do the screens show for `O=C(c1ccccc1)c1cc([N+](=O)[O-])ccc1N1CCOCC1`?
APP transl inh: 92.0*; IEC-6 cytotox: 80.5*; Ba/F3 V617F tox: 71.3*; MT stabilizer: 10.3; BaF3 parental: 74.2*; b-catenin transl: 177.9*

Results for COc1ccc(OC)c(Cc2nnc(CCC(=O)N3CCN(C4CCCC4)CC3)o2)c1 ?
IEC-6 cytotox: -4.6

What do the screens show for `CN1/C(=C\C(=O)CSc2nncn2C)C(C)(C)c2ccccc21`?
APP transl inh: 16.8; IEC-6 cytotox: 1.8; Ba/F3 V617F tox: 36.9*; MT stabilizer: 2.4; BaF3 parental: 47.1*; b-catenin transl: 1.9

What do the screens show for `CCOC(=O)C1CCN(Cc2ccc(OCc3ccccc3)c(OC)c2)CC1`?
IEC-6 cytotox: 3.6

Results for Cc1cc(C)n(C(=O)c2cc([N+](=O)[O-])cc([N+](=O)[O-])c2)n1 ?
IEC-6 cytotox: 4.9
